Source: ChEMBL document CHEMBL4052822, “Design and Synthesis of Orally Bioavailable Piperazine Substituted 4(1H)-Quinolones with Potent Antimalarial Activity: Structure-Activity and Structure-Property Relationship Studies” (J Med Chem, 2018)
Active and inactive are the calls of the source. The calls are words filed in the database; no cut-off is given here.

Key:
J774 = experiment: Cytotoxicity against mouse J774 cells after 72 hrs by CellTiter-96 aqueous one solution cell proliferation assay; assay type: cell-based; conditions: J774, 72 h
Summary of the method: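 Compounds from 10 µg/mL or 20 µM top concentration, 1:2 serial dilutions over 11 concentrations, 72 h at 37 °C, 5% CO2. MTS-type reagent added for 4 h, absorbance read at 490 nm. IC50 by nonlinear regression.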

Plasmodium falciparum [1] = experiment: Antimalarial activity against mefloquine/chloroquine/atovaquone/pyrimethamine-resistant Plasmodium falciparum TM90-C2B infected in human type A-positive erythrocytes after 48 hrs by [3H]-hypoxanthine incorporation assay; assay type: functional, cell-based
Summary of the method: (§1)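 Compound from 10.0 mM DMSO stock, diluted ≥1:400, then 11 concentrations in duplicate. Incubated at 37 °C under 90% N2/5% O2/5% CO2 for 48 h, then 3H-hypoxanthine added for 24 h more. CPM counted; EC50 by nonlinear regression.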

Plasmodium berghei [2] = experiment: Antimalarial activity against Plasmodium berghei infected in human HepG2 cells after 44 hrs by luciferase assay; assay type: functional, cell-based; conditions: HepG2, 44 h
Summary of the method: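 HepG2 cells, 75000 per well, in DMEM with 10% FBS at 37 °C, 5% CO2. 5000 Pb luciferase sporozoites from dissected mosquito salivary glands added per well for 3 h, then washed three times with PBS. Serially diluted compound added in triplicate, 44 h at 37 °C. Cells lysed, luciferase substrate added, luminescence read.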

Plasmodium falciparum [3] = experiment: Antimalarial activity against pyrimethamine/chloroquine-resistant Plasmodium falciparum W2 infected in human type A-positive erythrocytes after 48 hrs by [3H]-hypoxanthine incorporation assay; assay type: functional, cell-based; summary of the method: as §1
[4] = Resistance index, ratio of EC50 for mefloquine/chloroquine/atovaquone/pyrimethamine-resistant Plasmodium falciparum TM90-C2B to EC50 for pyrimethamine/chloroquine-resistant Plasmodium falciparum W2; assay type: functional
Plasmodium berghei [5] = experiment: animal or person; conditions: in Mus musculus, po, read-out: INH
[6] = Aqueous solubility of compound at pH 6.5; assay type: physicochemical
Plasmodium berghei [7] = experiment: Antimalarial activity against blood stage form of GFP transfected Plasmodium berghei infected in mouse assessed as protection against parasitemia at 10 mg/kg, po administered on day 3, 4, 5 post infection measured on day 30 by Thompson test; assay type: functional, organism-based
Summary of the method: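 Modified Thompson model: mice inoculated ip with 2×10^6 P. berghei (GFP)-infected red blood cells, parasitemia near 1% by day 3. […] Animals followed for 30 days; survival to day 30 with parasitemia below 1% counted as cure.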

Plasmodium berghei [8] = experiment: Antimalarial activity against blood stage form of GFP transfected Plasmodium berghei infected in mouse assessed as mouse survival day at 10 mg/kg, po administered on day 3, 4, 5 post infection by Thompson test; assay type: functional

| Compound | EC50 (J774) [nM] | EC50 (Plasmodium falciparum [1]) [nM] | EC50 (Plasmodium berghei [2]) [nM] | EC50 (Plasmodium falciparum [3]) [nM] | Ratio EC50 [4] | inhibition in vivo at 50 mg/kg (Plasmodium berghei [5]) [%] | solubility [6] [µM] | Activity (Plasmodium berghei [7]) | Survival (Plasmodium berghei [8]) |
| --- | --- | --- | --- | --- | --- | --- | --- | --- | --- |
| COC(=O)c1c[nH]c2cc(N3CCN(c4ccc(OC)cc4)CC3)c(OC)cc2c1=O | > 20000 | 2000 | > 100 | 43 | 47 |  |  |  |  |
| C[C@H]1[C@@H](O)O[C@@H]2O[C@@]3(C)CC[C@H]4[C@H](C)CC[C@@H]1[C@@]24OO3 [ARTENIMOL] | 1500 |  |  |  |  |  |  |  |  |
| COC(=O)c1c[nH]c2cc(N3CCN(Cc4ccc(OC)cc4)CC3)ccc2c1=O |  | 1300 |  | 20 | 65 |  |  |  |  |
| COC(=O)c1c[nH]c2cc(CN3CCN(Cc4ccc5c(c4)OCO5)CC3)ccc2c1=O | > 20000 | > 2000 |  | 160 |  |  |  |  |  |
| COC(=O)c1c[nH]c2cc(CN3CCN(Cc4ccccc4)CC3)c(C)cc2c1=O | > 20000 | 890 | 9.5 | 1.5 |  | 24.6 |  |  |  |
| COC(=O)c1c[nH]c2cc(CCN3CCN(Cc4ccccc4)CC3)ccc2c1=O | > 20000 | > 2000 | 160 | 120 |  |  | ≥ 80 |  |  |
| COC(=O)c1c[nH]c2ccc(CN3CCN(c4ccc(OC)cc4)CC3)cc2c1=O | > 20000 | > 2000 | > 100 | 160 |  |  |  |  |  |
| COC(=O)c1c[nH]c2cc(N3CCN(Cc4ccccc4)CC3)c(C)cc2c1=O | > 20000 | 980 | > 100 | 13 | 75 |  |  |  |  |
| COC(=O)c1c[nH]c2cc(CN3CCN(c4ccc(OC)cc4)CC3)c(C)cc2c1=O | > 20000 | 180 | 4.1 | 0.57 |  |  |  |  |  |
| COC(=O)c1c[nH]c2cc(CN3CCN(Cc4ccccc4)CC3)ccc2c1=O | 10000 | 150 | 44 | 1.4 |  | 12.3 | ≥ 80 |  |  |
| COC(=O)c1c[nH]c2cc(CN3CCN(c4ccc(C(F)(F)F)cc4)CC3)c(OC)cc2c1=O | > 20000 | 210 | 9.6 | 6.4 |  |  |  |  |  |
| CCN(CC)CCCC(C)Nc1ccnc2cc(Cl)ccc12 (stereo not drawn) [CHLOROQUINE] | 47200 |  |  |  |  |  |  |  |  |
| COC(=O)c1c[nH]c2cc(N3CCN(c4ccccc4)CC3)c(C)cc2c1=O | 17000 | 1100 |  | 46 |  | 31.6 |  |  |  |
| O=C1C(O)=C([C@H]2CC[C@H](c3ccc(Cl)cc3)CC2)C(=O)c2ccccc21 [ATOVAQUONE] | 28000 |  |  |  |  |  |  | Active |  |
| COC(=O)c1c[nH]c2cc(N3CCN(Cc4ccccc4)CC3)ccc2c1=O | > 20000 | 860 | 85 | 16 |  |  |  |  |  |
| COC(=O)c1c[nH]c2cc(CN3CCN(Cc4ccccc4)CC3)c(OC)cc2c1=O | > 20000 | > 2000 | 9.3 | 5.5 |  | 19.3 |  |  |  |
| COC(=O)c1c[nH]c2cc(N3CCN(c4ccc(OC)cc4)CC3)ccc2c1=O | > 20000 | 150 |  | 7.8 | 20 |  |  |  |  |
| COC(=O)c1c[nH]c2cc(CN3CCN(c4ccccc4)CC3)c(OC)cc2c1=O | > 20000 | 490 | 110 | 1.6 |  | 82.4 |  |  |  |
| COC(=O)c1c[nH]c2cc(CN3CCN(c4ccc(OC)cc4)CC3)c(OC)cc2c1=O | 16000 | 860 | 10 | 3.4 |  | 70.6 |  |  |  |
| COC(=O)c1c[nH]c2cc(CN3CCN(c4ccc(OC)cc4)CC3)ccc2c1=O |  | 220 | 0.12 | 3.6 |  | 39.2 |  |  |  |

| Compound | EC50 (J774) [nM] | EC50 (Plasmodium falciparum [1]) [nM] | EC50 (Plasmodium berghei [2]) [nM] | EC50 (Plasmodium falciparum [3]) [nM] | Ratio EC50 [4] | inhibition in vivo at 50 mg/kg (Plasmodium berghei [5]) [%] | solubility [6] [µM] | Activity (Plasmodium berghei [7]) | Survival (Plasmodium berghei [8]) |
| --- | --- | --- | --- | --- | --- | --- | --- | --- | --- |
| COC(=O)c1c[nH]c2cc(CN3CCN(Cc4ccc(OC)cc4)CC3)c(C)cc2c1=O | > 20000 | 1000 |  | 2.4 |  |  |  |  |  |
| COC(=O)c1c[nH]c2ccc(CN3CCN(c4ccccc4)CC3)cc2c1=O | > 20000 | > 2000 | 91 | 150 |  |  |  |  |  |
| COC(=O)c1c[nH]c2cc(CN3CCN(c4ccccc4)CC3)c(C)cc2c1=O | 12000 | 150 | 6.9 | 0.44 |  |  |  | inactive |  |
| COC(=O)c1c[nH]c2cc(CN3CCN(c4ccc(F)cc4)CC3)c(OC)cc2c1=O | > 20000 | 220 | 32 | 1.8 |  | 56.9 |  |  |  |
| COC(=O)c1c[nH]c2cc(CCN3CCN(c4ccccc4)CC3)ccc2c1=O | > 20000 | 1500 |  | 25 | 60 |  | ≥ 80 |  |  |
| COC(=O)c1c[nH]c2cc(N3CCN(c4ccccc4)CC3)c(OC)cc2c1=O | 17000 | 800 |  | 37 |  |  |  |  |  |
| Cc1[nH]c2cc(CN3CCN(c4ccc(F)cc4)CC3)ccc2c(=O)c1Br | > 20000 | 26 |  |  |  |  |  | inactive | <=13 day |
| Cc1cc(=O)c2ccc(CN3CCN(c4ccc(F)cc4)CC3)cc2[nH]1 | > 20000 | 1500 |  | 1200 | 1.2 |  |  |  |  |
| COC(=O)c1c[nH]c2ccc(CN3CCN(c4ccc(C(F)(F)F)cc4)CC3)cc2c1=O | > 20000 | > 2000 | 85 | 45 |  |  |  |  |  |
| COC(=O)c1c[nH]c2cc(N3CCN(c4ccccc4)CC3)ccc2c1=O | > 20000 | 250 | 74 | 4.5 |  |  | < 20 |  |  |
| COC(=O)c1c[nH]c2cc(CN3CCN(Cc4ccc(OC)cc4)CC3)c(OC)cc2c1=O | > 20000 | > 2000 | 52 | 10 |  | 24.6 |  |  |  |
| COC(=O)c1c[nH]c2cc(CN3CCN(c4ccc(C(F)(F)F)cc4)CC3)c(C)cc2c1=O | > 20000 | 100 |  | 0.066 |  |  |  |  |  |
| Cc1[nH]c2cc(CN3CCN(c4ccc(C(F)(F)F)cc4)CC3)ccc2c(=O)c1Cl | > 20000 | 1500 |  | 140 | 11 |  |  |  |  |
| Cc1[nH]c2cc(CN3CCN(c4ccc(C(F)(F)F)cc4)CC3)ccc2c(=O)c1Br | > 20000 | 95 |  | 120 | 0.8 |  |  |  |  |
| O=c1c(Cl)c[nH]c2cc(CN3CCN(c4ccc(F)cc4)CC3)ccc12 | > 20000 | > 2000 |  | 1100 |  | 71.9 |  |  |  |
| COC(=O)c1c[nH]c2cc(N3CCN(Cc4ccccc4)CC3)c(OC)cc2c1=O | 12000 | 200 |  | 64 |  |  |  |  |  |
| COC(=O)c1c[nH]c2cc(CN3CCN(c4ccc(F)cc4)CC3)c(C)cc2c1=O | 16000 | 350 | 2.6 | 0.84 |  |  |  |  | <=21 day |
| COC(=O)c1c[nH]c2cc(CCN3CCN(Cc4ccc(OC)cc4)CC3)ccc2c1=O | > 20000 |  |  | 12 |  |  | ≥ 80 |  |  |
| COc1cc2c(=O)c(Br)c(C)[nH]c2cc1CN1CCN(c2ccc(C(F)(F)F)cc2)CC1 | > 20000 | > 2000 |  | 130 |  |  |  |  |  |
| COC(=O)c1c[nH]c2ccc(CN3CCN(c4ccc(F)cc4)CC3)cc2c1=O | > 20000 | > 2000 |  | 110 |  |  |  |  |  |
